From ChEMBL document CHEMBL4017487, “Design and Synthesis of γ- and δ-Lactam M1 Positive Allosteric Modulators (PAMs): Convulsion and Cholinergic Toxicity of an M1-Selective PAM with Weak Agonist Activity” (J Med Chem, 2017)
Positions count from the first letter of the chain named.

Assays:
Rattus norvegicus [1] = test: Unbound Cmax in rat plasma at 15 mg/kg, po administered as single dose; type: ADME, organism-based; settings: in vivo
Plasma [2] = test: Unbound plasma concentration in scopolamine-induced memory impairment Wistar rat model at 1 mg/kg, sc measured after 1.25 hrs by LC-MS/MS analysis; type: ADME, organism-based; settings: in vivo
Procedure, shortened: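 Rats from a satellite group of the scopolamine (0.32 mg/kg) Morris water maze study, N = 2/dose. Dosed sc as a solution in 20% hydroxypropyl β-cyclodextrin. Compound concentrations measured in plasma only at T = 1.25 h.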

Rattus norvegicus [3] = test: Unbound AUC (0 to 24 hrs) in rat plasma at 1 mg/kg, po administered as single dose; type: ADME, organism-based; settings: in vivo
Procedure, shortened: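 Rats (3/sex/dose) dosed orally once, 1 or 5 mg/kg as a 0.5% methylcellulose suspension.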

[4] = Ratio of unbound AUC in dog brain to plasma at 0.5 mg/kg, po or 0.1 mg/kg, iv administered as single bolus dose; type: ADME, organism-based, Canis lupus familiaris
Brain [5] = test: Unbound brain concentration in scopolamine-induced memory impairment Wistar rat model at 3.2 mg/kg, sc measured after 1.25 hrs by LC-MS/MS analysis; type: ADME, organism-based; settings: in vivo
[6] = Unbound plasma concentration in dog at 0.5 mg/kg, po or 0.1 mg/kg, iv administered as single bolus dose; type: ADME, organism-based, Canis lupus familiaris
Procedure, shortened: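 Dog PK: IV bolus given as a solution, 0.1 mg/kg in 20% HPBCD; oral dose given as a suspension, 0.5 mg/kg in 0.5% methylcellulose. Fraction unbound in plasma determined.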

Rattus norvegicus [7] = test: Cholinergic toxicity in rat at 1 to 5 mg/kg, po administered as single dose; type: organism-based; settings: in vivo
Procedure, shortened: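 Rat single oral dose escalation, 3/sex/dose. 1 and 5 mg/kg as a 0.5% methylcellulose suspension; 15 and 45 mg/kg as a nanosuspension (1.25% w/v hydroxypropyl cellulose SL, 0.05% docusate sodium in water).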

[8] = Unbound plasma concentration in iv or po dosed mouse; type: ADME, organism-based
Brain [9] = test: Unbound brain concentration in amphetamine-induced hyperlocomotion C57BL/6 mouse at 0.3 mg/kg, sc measured after 1 hr by LC-MS/MS analysis; type: ADME, organism-based; settings: in vivo
Procedure, shortened: (§1)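 Satellite group of C57BL/6 mice from the amphetamine-stimulated locomotor study, N = 2/dose at 0.32, 1 and 3.2 mg/kg. Dosed sc as a solution in 10/90 Cremophor/water. Unbound plasma and brain concentrations measured at T = 1 h.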

Canis familiaris [10] = test: Toxicity in dog assessed as ataxia at 15 mg/kg, po administered as single dose using spray dried dispersion formulation after 0.8 hrs; type: organism-based, Canis lupus familiaris; settings: in vivo
Procedure, shortened: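 Dog single oral dose escalation: 1/sex at 5 mg/kg for each formulation; 1 female at 15 mg/kg. Spray-dried dispersion: 23% drug loading with 0.5% methylcellulose and 100 mM citrate buffer. Clinical signs timed in approximate hours postdose; unbound plasma Cmax.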

[11] = target: T1, Muscarinic acetylcholine receptor M1 (Rattus norvegicus, UniProt P08482); test: Agonist activity at muscarinic acetylcholine receptor M1 in Sprague-Dawley rat brain hippocampal slices assessed as increase in firing rate at CA1 pyramidal neurons after 10 mins by electrophysiology method
T1 sequence (P08482 whole entry): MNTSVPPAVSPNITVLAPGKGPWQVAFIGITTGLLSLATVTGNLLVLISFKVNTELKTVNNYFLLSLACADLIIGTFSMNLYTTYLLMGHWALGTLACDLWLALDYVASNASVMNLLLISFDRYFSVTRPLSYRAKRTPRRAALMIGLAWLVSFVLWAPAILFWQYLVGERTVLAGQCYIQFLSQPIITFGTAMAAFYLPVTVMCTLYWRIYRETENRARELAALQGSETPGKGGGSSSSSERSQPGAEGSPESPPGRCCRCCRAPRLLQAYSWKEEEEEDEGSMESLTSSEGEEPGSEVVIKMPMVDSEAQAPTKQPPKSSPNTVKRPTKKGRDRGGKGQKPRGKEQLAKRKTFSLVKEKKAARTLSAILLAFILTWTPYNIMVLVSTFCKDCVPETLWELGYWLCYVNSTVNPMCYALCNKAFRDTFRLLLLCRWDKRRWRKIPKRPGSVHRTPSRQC
Procedure, shortened: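 Rat hippocampal slices; spontaneous action potentials recorded from CA1 pyramidal neurons, read as spike rate. Agonist mode has no carbachol; PAM mode uses an EC20 level of carbachol. Top concentration tested was 3 μM.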

[12] = Half life in dog at 0.5 mg/kg, po administered as single dose; type: ADME, organism-based, Canis lupus familiaris; settings: in vivo
Procedure, shortened: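 Dog, single oral dose of 0.5 mg/kg as a suspension in 0.5% methylcellulose. Half-life taken after the oral dose.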

[13] = Ratio of unbound AUC in iv or po dosed mouse brain to plasma; type: ADME, organism-based
[14] = target: T2, Muscarinic acetylcholine receptor M1 (Homo sapiens, UniProt P11229); test: Agonist activity at human muscarinic acetylcholine receptor M1 expressed in CHO cells assessed as increase in calcium mobilization at 13 uM incubated for 10 mins by Fluo-8-AM dye based FLIPR assay relative to control; type: cell-based; settings: read-out: %max
T2 sequence (P11229 whole entry): T1 sequence (P08482 whole entry) with V5A, S254T, S309P, K320R, G337A, V413I

[15] = target: Dual 3',5'-cyclic-AMP and -GMP phosphodiesterase 11A (Homo sapiens, UniProt Q9HCR9); test: Inhibition of PDE11A4 (unknown origin)
Chain of Dual 3',5'-cyclic-AMP and -GMP phosphodiesterase 11A (Q9HCR9 whole entry): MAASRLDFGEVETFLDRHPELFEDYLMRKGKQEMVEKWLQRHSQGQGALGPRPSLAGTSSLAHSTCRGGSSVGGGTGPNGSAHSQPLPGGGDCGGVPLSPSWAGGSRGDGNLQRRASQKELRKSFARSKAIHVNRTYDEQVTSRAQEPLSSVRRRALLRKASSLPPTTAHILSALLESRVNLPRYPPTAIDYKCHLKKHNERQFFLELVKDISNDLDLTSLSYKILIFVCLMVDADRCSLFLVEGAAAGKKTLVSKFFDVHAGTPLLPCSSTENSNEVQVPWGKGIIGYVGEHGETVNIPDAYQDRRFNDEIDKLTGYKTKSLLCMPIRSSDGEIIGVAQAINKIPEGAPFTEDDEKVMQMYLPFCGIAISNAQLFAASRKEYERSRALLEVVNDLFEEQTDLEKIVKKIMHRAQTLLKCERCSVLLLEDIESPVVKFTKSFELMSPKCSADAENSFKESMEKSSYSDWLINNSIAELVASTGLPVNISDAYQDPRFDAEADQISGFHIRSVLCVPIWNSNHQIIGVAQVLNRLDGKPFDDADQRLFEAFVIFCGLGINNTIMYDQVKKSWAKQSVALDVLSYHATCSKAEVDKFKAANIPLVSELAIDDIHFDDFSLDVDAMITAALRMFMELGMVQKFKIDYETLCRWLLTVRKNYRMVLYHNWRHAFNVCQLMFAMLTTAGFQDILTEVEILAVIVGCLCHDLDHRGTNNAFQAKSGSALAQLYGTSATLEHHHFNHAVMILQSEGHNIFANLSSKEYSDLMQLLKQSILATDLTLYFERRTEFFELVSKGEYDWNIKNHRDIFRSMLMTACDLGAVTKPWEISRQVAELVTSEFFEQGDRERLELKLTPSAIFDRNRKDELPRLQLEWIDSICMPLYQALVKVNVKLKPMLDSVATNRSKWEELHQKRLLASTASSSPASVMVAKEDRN

Canis familiaris [16] = test: Unbound AUC (0 to 24 hrs) in dog plasma at 5 mg/kg, po administered as single dose using spray dried dispersion formulation; type: ADME, organism-based, Canis lupus familiaris; settings: in vivo
Canis familiaris [17] = test: Toxicity in dog assessed as death at 5 mg/kg, po administered as single dose using spray dried dispersion formulation after 1 day; type: organism-based, Canis lupus familiaris; settings: in vivo, 24 h
Procedure, shortened: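 Single oral dose in dogs, 1/sex/dose. Spray-dried dispersion formulation: 23% drug loading with 0.5% methylcellulose and 100 mM citrate buffer. Clinical signs were recorded by hours postdose, with animals checked the next morning. Necropsy was performed.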

[18] = target: T2, Muscarinic acetylcholine receptor M1; test: Positive allosteric modulation of human muscarinic acetylcholine receptor M1 expressed in CHO cells assessed as increase in acetylcholine-induced calcium mobilization preincubated for 10 mins followed by acetylcholine addition by Fluo-8-AM dye based FLIPR assay; type: ADME, cell-based
Procedure, shortened: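 M1 potentiation (PAM) format: calcium mobilization read on a FLIPR plate reader with an EC20 concentration of ACh present. EC50 is the geometric mean of at least three experiments.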

Plasma [19] = test: Unbound plasma concentration in amphetamine-induced hyperlocomotion C57BL/6 mouse at 1 mg/kg, sc measured after 1 hr by LC-MS/MS analysis; type: ADME, organism-based; settings: in vivo; procedure, shortened: as §1

In the case of `Cc1cc2c(cc1Cc1ccc(-c3cocn3)cc1)C(=O)N([C@H]1CCOC[C@@H]1O)C2`, the fCmax (Rattus norvegicus [1]) is reported as 1507 nM, the “Cp(f)” value (Plasma [2]) is reported as 66 nM and the fAUC (Rattus norvegicus [3]) is reported as 1.048 µM·h. The Kp uu [4] was 0.3, the “Drug uptake(free)” value (Brain [5]) was 40 nM and the fraction unbound [6] was 0.059. The Activity (Rattus norvegicus [7]) was “Non-Toxic”, the fraction unbound [8] was 0.013 and the “Drug uptake(free)” value (Brain [9]) was 3.8 nM. For the same compound, the Activity (Canis familiaris [10]) was “Toxic”, the Activity [11] was “Not Active” and the half-life [12] was 7.3 h. For the same compound, the Kp uu [13] was 0.3, the Emax at 13 µM [14] was 23% and the IC50 [15] was 5.06 µM. The fAUC (Canis familiaris [16]) was 3.85 µM·h, the Activity (Canis familiaris [17]) was “Toxic” and the EC50 [18] was 0.047 µM. The “Cp(f)” value (Plasma [19]) was 46 nM.
